Measured values: paper PMC2164977 (The Journal of Cell Biology, 1999)
Values belong to the molecule of their own block, whether it stands above or below them. Non-standard residues stand in square brackets, D forms with d. Residues, ends and D or L forms follow the SMILES beside them. *: point of attachment. Sta = CC(C)C[C@H](N)[C@@H](O)CC(=O)O; Isovaleryl = CC(C)CC(=O)*

What was measured:
[1] = system: degradation activity of chloroplast extract (ATP-dependent, soluble metallopeptidase activity); test: Degradation assay with chloroplast extract; assay type: biochemical; conditions: for effect on subfragment degradation in chloroplast extract: 30 min incubation, not shown
[2] = target: SPP in chloroplast extract (Pisum sativum, UniProt Q40983); test: Conversion of transit peptide to subfragment in chloroplast extract; assay type: biochemical
In short: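 [35S]methionine-labeled FD transit peptide is made by 3 min cleavage of preFD on immobilized SPP, then frozen, cleared and dialyzed. It is incubated with chloroplast extract (1:1) in 25 mM Hepes-KOH pH 7.5 at 24°C for 30 min with 1,10-phenanthroline at 0.1–10 mM. Percent substrate remaining is quantified by tricine SDS-PAGE.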

[3] = target: T1, stromal processing peptidase (SPP) (Pisum sativum, UniProt Q40983); conditions: 10 mM NEM in binding assay; data not shown
In short: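 Recombinant biotin-tagged SPP from E. coli extract is captured on streptavidin magnetic beads. It is incubated 5 min at 24°C in 25 mM Hepes-KOH pH 7.5 with dialyzed [35S]methionine-labeled FD transit peptide or subfragment. Beads are washed twice in buffer, then eluted once with NaCl (0–1,000 mM), and the remaining material is released by boiling. Tricine SDS-PAGE, autoradiography and PhosphorImager quantification follow.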

[4] = target: T1, stromal processing peptidase (SPP); test: Processing and transit peptide trimming by recombinant SPP; assay type: biochemical; conditions: not shown
In short: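 Time courses use reticulocyte-translated [35S]methionine precursors with biotin-tagged recombinant SPP (IPTG-induced E. coli, 30°C) bound to streptavidin magnetic beads. Reactions run in 25 mM Hepes-KOH pH 7.5, 2 mM PMSF, at 24°C, and are stopped by boiling in loading buffer. For preFD and preHSP21, 5 mM 1,10-phenanthroline is added at 2 or 5 min. Products are resolved by tricine SDS-PAGE and autoradiography.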

[5] = system: nonspecific protease activity in rabbit reticulocyte lysate; test: Nonspecific protease activity of the reticulocyte lysate; assay type: biochemical; conditions: 2 mM PMSF, supernatant of preHSP21 processing reaction, 1 h at 24°C
In short: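 To check lysate protease, [35S]methionine-labeled preHSP21 from reticulocyte lysate is processed 30 min at 24°C by bead-immobilized SPP. The supernatant holding the transit peptide subfragment is removed and incubated 1 h at 24°C, without inhibitor or with 2 mM PMSF. Remaining subfragment is read out.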

Chain of SPP in chloroplast extract (Q40983 143-1257): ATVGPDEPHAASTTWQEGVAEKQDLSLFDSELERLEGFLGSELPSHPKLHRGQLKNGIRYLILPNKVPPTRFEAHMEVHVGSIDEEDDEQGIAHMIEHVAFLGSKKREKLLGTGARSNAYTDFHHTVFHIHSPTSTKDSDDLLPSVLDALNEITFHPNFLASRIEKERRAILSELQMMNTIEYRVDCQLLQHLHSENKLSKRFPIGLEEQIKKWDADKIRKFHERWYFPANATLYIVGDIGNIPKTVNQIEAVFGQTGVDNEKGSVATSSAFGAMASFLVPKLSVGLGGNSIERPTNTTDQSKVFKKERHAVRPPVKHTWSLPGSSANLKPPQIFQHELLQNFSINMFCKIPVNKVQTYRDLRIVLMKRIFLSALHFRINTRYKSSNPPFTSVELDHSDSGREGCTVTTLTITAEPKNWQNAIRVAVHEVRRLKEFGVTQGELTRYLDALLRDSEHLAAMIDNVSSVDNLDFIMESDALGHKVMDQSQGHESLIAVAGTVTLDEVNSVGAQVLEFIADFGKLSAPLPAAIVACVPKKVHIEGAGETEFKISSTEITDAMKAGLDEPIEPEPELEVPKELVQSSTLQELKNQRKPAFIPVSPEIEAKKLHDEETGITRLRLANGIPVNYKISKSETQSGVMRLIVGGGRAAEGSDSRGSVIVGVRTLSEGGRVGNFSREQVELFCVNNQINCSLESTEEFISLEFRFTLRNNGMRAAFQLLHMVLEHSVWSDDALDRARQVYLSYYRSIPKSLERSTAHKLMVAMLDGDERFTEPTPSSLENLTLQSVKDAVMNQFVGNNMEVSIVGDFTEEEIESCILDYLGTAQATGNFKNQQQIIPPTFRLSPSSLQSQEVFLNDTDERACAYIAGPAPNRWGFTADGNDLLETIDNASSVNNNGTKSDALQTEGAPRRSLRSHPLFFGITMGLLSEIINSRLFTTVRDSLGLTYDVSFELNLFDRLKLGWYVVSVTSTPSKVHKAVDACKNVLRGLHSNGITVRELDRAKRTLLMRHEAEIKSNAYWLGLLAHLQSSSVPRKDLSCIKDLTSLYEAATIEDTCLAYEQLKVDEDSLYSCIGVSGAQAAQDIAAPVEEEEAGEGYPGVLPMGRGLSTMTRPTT
T1 sequence (Q40983 143-1257): as above

SMILES: CC(C)C[C@H](NC(=O)[C@H]1O[C@@H]1C(=O)O)C(=O)NCCCCN=C(N)N [E64]
effect on subfragment degradation in chloroplast extract ([1]; 100 μM inhibitor): None of these inhibitors significantly decreased

FD transit peptide subfragment remaining after 30 min in chloroplast extract ([1]; 1 mM 1,10-phenanthroline, 24°C): 86%
effect on degradation of the subfragment in chloroplast extract ([1]; 5 mM 1,10-phenanthroline, 30 min): inhibited
degradation of FD transit peptide subfragment in chloroplast extract ([1]; 10 mM 1,10-phenanthroline, 30 min, 24°C): no degradation
FD transit peptide left after 30 min in chloroplast extract ([2]; 1 mM 1,10-phenanthroline, 24°C): 16%
FD transit peptide remaining after 30 min in chloroplast extract ([2]; 10 mM 1,10-phenanthroline, 24°C): 80%
sensitivity of SPP relative to the degradation activity ([2]; SPP less sensitive than degradation activity): about tenfold
SMILES: c1cnc2c(c1)ccc1cccnc12 [1,10-phenanthroline]

SMILES: CC(C)CC(=O)N[C@H](C(=O)N[C@H](C(=O)N[C@@H](CC(C)C)[C@@H](O)CC(=O)N[C@@H](C)C(=O)N[C@@H](CC(C)C)[C@@H](O)CC(=O)O)C(C)C)C(C)C [pepstatin] (Isovaleryl-VV[Sta]A[Sta]-OH)
effect on subfragment degradation in chloroplast extract ([1]; 100 μM inhibitor): None of these inhibitors significantly decreased

effect on interaction between SPP and FD transit peptide [3]: disrupted the interaction
effect on SPP cleavage of precursors [4]: inhibited
SMILES: CCN1C(=O)C=CC1=O [NEM, N-ethylmaleimide]
effect on subfragment degradation in chloroplast extract ([1]; 10 mM inhibitor): None of these inhibitors significantly decreased

SMILES: O=S(=O)(F)Cc1ccccc1 [PMSF]
HSP21 transit peptide subfragment remaining [5]: ~90%
effect on subfragment degradation in chloroplast extract ([1]; 10 mM inhibitor): None of these inhibitors significantly decreased
